Source: PubChem BioAssay (several laboratories)
Diaph inh CS = inhibits diaphorase or chemically oxidizes, flagging diaphorase assay artifacts; 190,000 compounds, 0.69% hits; diaphorase resazurin-to-resorufin fluorescence, NADH, 16 min; bacterial (C. kluyveri) enzyme, not human; inhibition, % at 20 µM;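 active means primary screen inhibition at 20 µM above a set limit, cut at about 50% in these data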
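Assay system – diaphorase enzyme from Clostridium kluyveri · Amount – diaphorase 0.14 U/mL (working solution) · Times – reaction incubation of 16 min at room temperature · Controls – No-NADH positive control and DMSO neutral control · Signal – resorufin fluorescence 544/590 nm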
WT yeast gro inh = growth inhibition of WT yeast, mitochondrial fusion screen. mitochondrial fusion phenotypic screen, WT strain. inhibition, % at 10 µM. 190,000 compounds, 2.1% hits. AID 1362; in the data active means inhibition above about 58%; tested in S. cerevisiae
Lmaj promast = inhibitors of Leishmania major promastigote growth | AID 1063 | Leishmania major promastigotes, resazurin fluorescence viability | inhibition, % at 10 µM | 200,000 compounds, 9% hits; in the data active means inhibition above about 50%;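 further: promastigotes grown with compound for 44 hours at 28 °C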
Diaph act CS = activates diaphorase or chemically reduces, flagging diaphorase assay artifacts; activation factor at 20 µM; Diaphorase/resazurin coupled assay, resorufin fluorescence, 16 min; active compounds read high; 1 = vehicle wells, 0 = NADH-free wells; 190,000 compounds, 0.005% hits;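 active means diaphorase activity raised at least twofold by the compound at 20 µM; inactive means activation factor below 2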
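Material: bacterial diaphorase enzyme (C. kluyveri); amount: enzyme 0.07 U/mL final; reagent: NADH substrate 0.114 mM plus resazurin dye 0.1 mM, final; doses: single compound dose of 20 µM, 1% DMSO final; timing: 16 min enzyme reaction, ambient temperature; measured by: fluorescence of resorufin, 544 nm excitation, 590 nm emission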
ROMK primary = modulators of human ROMK potassium channel; P48048; Tet-inducible ROMK, thallium flux fluorescence; actives lie on both sides; 130,000 compounds, 2% hits; AID 1918; B-score at 10 µM;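 active means signal ratio slope over the read window, or its plate-corrected B-score, at least 3 SD from the plate mean, either direction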;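 further: B-score of the F/F0 ratio slope over 7 to 12 s after thallium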
KCC2 mod = KCC2 (human) Cl- transport modulation | Q9H2X9 | KCC2 cells, thallium flux FluoZin-2 fluorescence | B-score of Tl+ flux slope (higher = more flux/activation; lower = inhibition) at 10 µM | 190,000 compounds, 2.2% hits | AID 1456;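 active means thallium flux slope and its plate-corrected score both differing from the plate sample mean at a set confidence after two filtering rounds, in either direction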;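 further: slope of fluorescence scaled to starting intensity during 10 to 20 s after thallium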
Large screens that a line does not name were inactive. Only some compounds are listed: those with a hit (about 12% of all), similar ones and a draw of the others.

O=C(NC(=S)Nc1ccc(CN2CCOCC2)cc1)c1ccc(-c2ccc(Cl)cc2)o1	none (no result: Diaph inh CS, WT yeast gro inh, Lmaj promast, Diaph act CS, ROMK primary)
COc1ccccc1/C=N/NC(=O)CN(C1=NS(=O)(=O)c2ccccc21)c1ccccc1	none
COC1(OC)C(/C=C/c2ccc(Cl)cc2)C(C#N)(C#N)C1(OC)OC (stereo not given)	Lmaj promast 85
O=C(NC1CCCCC1)C(c1ccc(F)cc1)N(Cc1ccco1)C(=O)c1ccccn1 (stereo not given)	none
CCOC(=O)N1CCN(CC(=O)Nc2sccc2C#N)CC1	none
NS(=O)(=O)c1ccc(N/N=C2/CCCCC2C2CCCCC2)c([N+](=O)[O-])c1 (stereo not given)	WT yeast gro inh 96 (no result: ROMK primary)
COc1ccccc1C1=NN(C2=NN=C(N)Cc3ncnn32)C(O)(C(F)(F)F)C1 (stereo not given)	none
O=C(CNC(=O)c1ccc(S(=O)(=O)N2CCCC2)cc1)N/N=C/c1ccccc1	Lmaj promast 87
Nc1nc(-c2ccccc2)cc(-c2ccccc2O)n1	none (no result: KCC2 mod)
COc1ccc(/C(C)=N/Nc2ccc(C(=O)O)cc2)cc1OC	Lmaj promast 51
COc1ccc(CNC(=O)C(c2ccc(C)cc2)N(Cc2cccs2)C(=O)c2ccc3c(c2)OCCO3)cc1 (stereo not given)	Lmaj promast 99
CCOC(=O)C1CCN(CCC(=O)Nc2cccc(Cl)c2)CC1	Lmaj promast 93.2 (no result: ROMK primary)
Cc1cccc(N2CCN(Cc3nc(-c4cccc(Cl)c4)oc3C)CC2)n1	WT yeast gro inh 62 (no result: Diaph inh CS, Diaph act CS)
CC(OC(=O)c1ccc([N+](=O)[O-])s1)C(=O)Nc1ncc(Cl)cc1Cl (stereo not given)	Lmaj promast 100.0
Cc1ccccc1NC(=O)c1c(C)nn(-c2ccccc2)c1Cl	none
CCC(C)c1ccc(NC(=S)NC(C)C2CCCO2)cc1 (stereo not given)	WT yeast gro inh 66
O=C(NNC(=O)[C@@H]1CCCC[C@@H]1C(=O)O)Nc1ccccc1	none (no result: ROMK primary)
